How the values were obtained:
[1] = tested on: Rattus norvegicus; assay: Antihypertensive activity in spontaneously hypertensive rats (SHR) measured by percentage fall in arterial pressure (AP) at 25 mg/kg administered intraperitoneally at 3 h; type: functional, Artery; settings: route intraperitoneal
Procedure, shortened: (§1)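 Unanesthetized Okamoto-strain SHR, male and female, 8 weeks old, 300–350 g, systolic pressure ≥190 mmHg, heart rate 400–650 beats/min; five animals per dose. Given ip at 2.5 mL/kg, dissolved or suspended in normal saline or saline with 0.2% (carboxymethyl)cellulose and 1.0% Tween 80. Tail AP and CR recorded by mechanical transduction at set times; reported as percentage fall from control.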

[2] = tested on: Rattus norvegicus; assay: Antihypertensive activity in spontaneously hypertensive rats (SHR) measured by percentage fall in cardiac rhythm (CR) at 25 mg/kg administered intraperitoneally at 5 h; type: functional, Heart; settings: route intraperitoneal
Procedure, shortened: (§2)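 Conscious SHR (Okamoto strain), 8 weeks old, male and female, 300–350 g, systolic BP ≥190 mmHg, CR 400–650 beats/min. Given ip or po at 2.5 mL/kg in normal saline or saline with 0.2% (carboxymethyl)cellulose and 1.0% Tween 80. Tail AP and CR recorded by mechanical transduction at 1, 3, 5 and 24 h, five animals per dose. Effect expressed as % fall versus control.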

[3] = tested on: Rattus norvegicus; assay: Antihypertensive activity in spontaneously hypertensive rats (SHR) measured by percentage fall in cardiac rhythm (CR) at 25 mg/kg administered intraperitoneally at 3 h; type: functional, Heart; settings: route intraperitoneal; procedure, shortened: as §1
[4] = tested on: Rattus norvegicus; assay: Antihypertensive activity in spontaneously hypertensive rats (SHR) measured by percentage fall in arterial pressure (AP) at 25 mg/kg administered intraperitoneally at 5 h; type: functional, Artery; settings: route intraperitoneal; procedure, shortened: as §1
[5] = tested on: Rattus norvegicus; assay: Antihypertensive activity in spontaneously hypertensive rats (SHR) measured by percentage fall in arterial pressure (AP) at 25 mg/kg administered intraperitoneally at 1 h; type: functional, Artery; settings: route intraperitoneal; procedure, shortened: as §1
[6] = tested on: Rattus norvegicus; assay: Antihypertensive activity in spontaneously hypertensive rats (SHR) measured by percentage fall in cardiac rhythm (CR) at 25 mg/kg administered intraperitoneally at 1 h; type: functional, Heart; settings: route intraperitoneal; procedure, shortened: as §1
[7] = tested on: Rattus norvegicus; assay: Antihypertensive activity in spontaneously hypertensive rats (SHR) measured by percentage fall in arterial pressure (AP) at 25 mg/kg administered intraperitoneally at 24 h; type: functional, Artery; settings: route intraperitoneal; procedure, shortened: as §1
[8] = tested on: Rattus norvegicus; assay: Antihypertensive activity in spontaneously hypertensive rats (SHR) measured by percentage fall in cardiac rhythm (CR) at 25 mg/kg administered intraperitoneally at 24 h; type: functional, Heart; settings: route intraperitoneal; procedure, shortened: as §1
[9] = tested on: Rattus norvegicus; assay: Antihypertensive activity in spontaneously hypertensive rats (SHR) measured by percentage fall in cardiac rhythm (CR) at 25 mg/kg administered intraperitoneally at 24 h;No significance; type: functional, organism-based; set-up: dose 25 mg/kg; settings: Heart; procedure, shortened: as §1
[10] = tested on: Rattus norvegicus; assay: Antihypertensive activity in spontaneously hypertensive rats (SHR) measured by percentage fall in cardiac rhythm (CR) at 25 mg/kg administered intraperitoneally at 3 h;No significance; type: functional, organism-based; set-up: dose 25 mg/kg; settings: Heart; procedure, shortened: as §2
[11] = tested on: Rattus norvegicus; assay: Antihypertensive activity in spontaneously hypertensive rats (SHR) measured by percentage fall in cardiac rhythm (CR) at 25 mg/kg administered intraperitoneally at 5 h;No significance; type: functional, organism-based; set-up: dose 25 mg/kg; settings: Heart; procedure, shortened: as §2
[12] = tested on: Rattus norvegicus; assay: Antihypertensive activity in spontaneously hypertensive rats (SHR) measured by percentage fall in arterial pressure (AP) at 25 mg/kg administered intraperitoneally at 24 h;No significance; type: functional, organism-based; set-up: dose 25 mg/kg; settings: Artery; procedure, shortened: as §1
[13] = species: Homo sapiens; assay: In vitro inhibition of platelet aggregation induced by […] (PRP incubated for 5 minutes at 37 degree C) at 10e-5 M; No significance; type: functional
[14] = species: Homo sapiens; assay: In vitro inhibition of platelet aggregation induced by AA (PRP incubated for 60 minutes at 37 degree C) at 10e-5 M; No significance; type: functional
Procedure, shortened: (§3)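 Human venous blood anticoagulated with 3.8% sodium citrate (1:9). PRP from centrifugation at 800 rpm for 10 min at room temperature. Count adjusted with PPP to […]. Compound in saline with 10% ethylene glycol is added to PRP and incubated at 37 °C before the agonist. Agonists: ADP 2×10^-5 M, AA 0.6 mM, PGH2 2.8 μM, adrenaline 0.6 μM. Born absorbance aggregometry; n = 5.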

[15] = species: Homo sapiens; assay: In vitro inhibition of platelet aggregation induced by ADP-II (PRP incubated for 5 minutes at 37 degree C) at 10e-5 M; No significance; type: functional; procedure, shortened: as §3
[16] = species: Homo sapiens; assay: In vitro inhibition of platelet aggregation induced by ADP-II (PRP incubated for 60 minutes at 37 degree C) at 10e-5 M; type: functional; settings: 1 h; procedure, shortened: as §3
[17] = tested on: Rattus norvegicus; assay: Antihypertensive activity in spontaneously hypertensive rats (SHR) measured by percentage fall in arterial pressure (AP) at 25 mg/kg administered perorally at 5 h; type: functional, Artery; settings: route oral
Procedure, shortened: (§4)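 Oral dosing at 2.5 mL/kg to unanesthetized male and female Okamoto-strain SHR (8 weeks old, 300–350 g, systolic pressure ≥190 mmHg, heart rate 400–650 beats/min), five per dose. Vehicle was normal saline or saline with 0.2% (carboxymethyl)cellulose and 1.0% Tween 80. AP measured on the tail by mechanical transduction at set times; expressed as percentage fall from control.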

[18] = tested on: Rattus norvegicus; assay: Antihypertensive activity in spontaneously hypertensive rats (SHR) measured by percentage fall in arterial pressure (AP) at 5 mg/kg administered intraperitoneally at 5 h; type: functional, Artery; settings: route intraperitoneal; procedure, shortened: as §1
[19] = tested on: Rattus norvegicus; assay: Antihypertensive activity in spontaneously hypertensive rats (SHR) measured by percentage fall in cardiac rhythm (CR) at 25 mg/kg administered perorally at 3 h; type: functional, Heart; settings: route oral; procedure, shortened: as §2
[20] = tested on: Rattus norvegicus; assay: Antihypertensive activity in spontaneously hypertensive rats (SHR) measured by percentage fall in cardiac rhythm (CR) at 1 mg/kg administered intraperitoneally at 24 h; type: functional, Heart; settings: route intraperitoneal; procedure, shortened: as §1
[21] = tested on: Rattus norvegicus; assay: Antihypertensive activity in spontaneously hypertensive rats (SHR) measured by percentage fall in arterial pressure (AP) at 25 mg/kg administered perorally at 24 h; type: functional, Artery; settings: route oral; procedure, shortened: as §4
[22] = tested on: Rattus norvegicus; assay: Antihypertensive activity in spontaneously hypertensive rats (SHR) measured by percentage fall in cardiac rhythm (CR) at 1 mg/kg administered intraperitoneally at 5 h; type: functional, Heart; settings: route intraperitoneal; procedure, shortened: as §1
[23] = tested on: Rattus norvegicus; assay: Antihypertensive activity in spontaneously hypertensive rats (SHR) measured by percentage fall in arterial pressure (AP) at 5 mg/kg administered intraperitoneally at 3 h; type: functional, Artery; settings: route intraperitoneal; procedure, shortened: as §1
[24] = tested on: Rattus norvegicus; assay: Antihypertensive activity in spontaneously hypertensive rats (SHR) measured by percentage fall in cardiac rhythm (CR) at 1 mg/kg administered intraperitoneally at 3 h; type: functional, Heart; settings: route intraperitoneal; procedure, shortened: as §1
[25] = tested on: Rattus norvegicus; assay: Antihypertensive activity in spontaneously hypertensive rats (SHR) measured by percentage fall in cardiac rhythm (CR) at 5 mg/kg administered intraperitoneally at 3 h; type: functional, Heart; settings: route intraperitoneal; procedure, shortened: as §2
[26] = tested on: Rattus norvegicus; assay: Antihypertensive activity in spontaneously hypertensive rats (SHR) measured by percentage fall in arterial pressure (AP) at 25 mg/kg administered perorally at 3 h; type: functional, Artery; settings: route oral; procedure, shortened: as §4
[27] = tested on: Rattus norvegicus; assay: Antihypertensive activity in spontaneously hypertensive rats (SHR) measured by percentage fall in arterial pressure (AP) at 5 mg/kg administered intraperitoneally at 24 h; type: functional, Artery; settings: route intraperitoneal; procedure, shortened: as §1
[28] = tested on: Rattus norvegicus; assay: Antihypertensive activity in spontaneously hypertensive rats (SHR) measured by percentage fall in cardiac rhythm (CR) at 25 mg/kg administered intraperitoneally at 1 h;No significance; type: functional, organism-based; set-up: dose 25 mg/kg; settings: Heart; procedure, shortened: as §1
[29] = tested on: Rattus norvegicus; assay: Antihypertensive activity in spontaneously hypertensive rats (SHR) measured by percentage fall in arterial pressure (AP) at 25 mg/kg administered intraperitoneally at 3 h;No significance; type: functional, organism-based; set-up: dose 25 mg/kg; settings: Artery; procedure, shortened: as §1
[30] = tested on: Rattus norvegicus; assay: Antihypertensive activity in spontaneously hypertensive rats (SHR) measured by percentage fall in arterial pressure (AP) at 25 mg/kg administered intraperitoneally at 5 h;No significance; type: functional, organism-based; set-up: dose 25 mg/kg; settings: Artery; procedure, shortened: as §1
[31] = tested on: Rattus norvegicus; assay: Antihypertensive activity in spontaneously hypertensive rats (SHR) measured by percentage fall in arterial pressure (AP) at 25 mg/kg administered intraperitoneally at 1 h;No significance; type: functional, organism-based; set-up: dose 25 mg/kg; settings: Artery; procedure, shortened: as §1

Structure (SMILES)	Decrease in AP [1] [%]	Decrease in CR [2] [%]	Decrease in CR [3] [%]	Decrease in AP [4] [%]	Decrease in AP [5] [%]	Decrease in CR [6] [%]	Decrease in AP [7] [%]	Decrease in CR [9]	other results
NNc1[nH]ncc2c3cc(OCc4ccccc4)ccc3nc1-2.O=S(=O)(O)O	32	8	7	26	21	9	–	–	–
COc1ccc2[nH]c3c(NN)nncc3c2c1	32	-10	-8	30	17	-8	5	–	–
Cl.NNc1[nH]ncc2c3cc(OCc4ccccc4)ccc3nc1-2	33	-15	-13	28	18	-7	9	–	Decrease in CR [8]: -16%
COc1ccc2[nH]c3c(cnn4nnnc34)c2c1	12	–	–	8	–	–	6	No significant values	Decrease in CR [10]: No significant values; Decrease in CR [11]: No significant values
COc1ccc2[nH]c3c(cnn4c(C)nnc34)c2c1	10	7	-5	8	–	–	–	No significant values	Decrease in AP [12]: No significant values
COc1ccc2c(c1)cc1c(S)nncn12	–	–	–	–	–	–	–	–	inhibition [13]: No significant values; inhibition [14]: No significant values; inhibition [15]: No significant values; inhibition at 10 µM [16]: 100%
NNc1[nH]ncc2c3cc(OCc4ccccc4)ccc3nc1-2	12	20	15	13	–	–	7	–	Decrease in AP [17]: 10%; Decrease in AP [18]: 13%; Decrease in CR [19]: 21%; Decrease in CR [20]: 9%; Decrease in AP [21]: 5%; Decrease in CR [22]: 6%; Decrease in AP [23]: 5%; Decrease in CR [8]: 7%; Decrease in CR [24]: 8%; Decrease in CR [25]: 16%; Decrease in AP [26]: 6%; Decrease in AP [27]: 7%
COc1ccc2c(c1)cc1c(NN)nncn12	–	–	–	–	–	–	–	No significant values	Decrease in CR [28]: No significant values; Decrease in AP [29]: No significant values; Decrease in AP [12]: No significant values; Decrease in CR [10]: No significant values; inhibition [13]: No significant values; Decrease in CR [11]: No significant values; inhibition [14]: No significant values; Decrease in AP [30]: No significant values; Decrease in AP [31]: No significant values

Reference: ChEMBL document CHEMBL1123757, “Selective thromboxane synthetase inhibitors and antihypertensive agents. New derivatives of 4-hydrazino-5H-pyridazino[4,5-b]indole, 4-hydrazinopyridazino[4,5-a]indole, and related compounds” (J Med Chem, 1987)
